NTR1 ag: agonists of human neurotensin receptor NTR1; 330,000 compounds, 0.17% hits; NTR1-U2OS beta-arrestin-GFP spot imaging, agonist mode; activation, % at 20 µM; P30989;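 active = activation at or above 40% of the spot to cytoplasm intensity ratio, with at least 20 cells analyzed; inconclusive = wells under 20 cells, flagged as cytotoxic or low count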;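 also: 0% = DMSO without peptide and 100% = 100 nM NTR1 peptide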
CaV13 ICDI inh: Disruptors of the CACNA1D IQ motif to Ca2+-dependent inactivation inhibitor domain association, primary screening, Förster resonance energy transfer in intact living …. HEK cells, CFP/YFP FRET ICDI-IQ, plate reader, 10 min; percent FRET-ratio fall versus neutral wells. inhibition, % at 12.3 µM. 340,000 compounds, 0.098% hits;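 active = mean replicate inhibition of at least 30% and at least 1% of replicates passing that level; inconclusive = only one of the two criteria is met; inactive = neither criterion is met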;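 also: 0% = median of the neutral control wells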
SR-BI DiI inh: inhibitors of mouse SR-BI mediated HDL lipid uptake | Q61009 | ldlA[mSR-BI] CHO cells, DiI-HDL uptake fluorescence, 3 h | inhibition, % at 12.5 µM | 320,000 compounds, 0.96% hits | AID 488896;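 active = mean replicate inhibition of at least 70% and a set share of replicates each scoring 70 or more; inconclusive = meets just one of the two criteria; inactive = fails both criteria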;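 also: 0% = median of neutral control wells and 100% = median of positive control wells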
Target sequence (Q61009 whole entry, looked up): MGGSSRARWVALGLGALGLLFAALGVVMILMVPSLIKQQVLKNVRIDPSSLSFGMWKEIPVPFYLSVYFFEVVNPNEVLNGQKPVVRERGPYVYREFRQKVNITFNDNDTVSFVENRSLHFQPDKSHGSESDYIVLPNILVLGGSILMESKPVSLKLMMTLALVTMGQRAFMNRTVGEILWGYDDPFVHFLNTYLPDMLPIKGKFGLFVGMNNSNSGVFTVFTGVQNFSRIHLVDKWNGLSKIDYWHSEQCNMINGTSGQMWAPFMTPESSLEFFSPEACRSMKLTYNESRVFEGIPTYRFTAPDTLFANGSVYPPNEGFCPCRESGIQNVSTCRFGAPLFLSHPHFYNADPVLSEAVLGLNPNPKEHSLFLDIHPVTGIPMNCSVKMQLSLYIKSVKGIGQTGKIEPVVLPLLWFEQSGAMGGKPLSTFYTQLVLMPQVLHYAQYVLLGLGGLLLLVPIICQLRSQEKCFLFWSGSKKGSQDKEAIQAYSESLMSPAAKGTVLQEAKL
Vif imaging: blocks HIV Vif function | HEK293T cells, Vif self-association by quenched fluorescence, imaging, 24 h | inhibition, % at 7.49 µM | 340,000 compounds, 0.35% hits; in the data active = inhibition above about 50%, passing the limit was not always enough; inconclusive = no clear call, values can overlap the other calls; inactive = below about 31%
V-ATPase pHluor: yeast V-ATPase proton transport regulation by pHLuorin | 350,000 compounds, 0.37% hits | S. cerevisiae, pHLuorin cytosolic pH fluorescence | AID 504577 | response, % at 10 µM; in the data active = response mostly above about 7.3%, no sharp cut-off; inactive = mostly below about 5.4%; also: actives read high
SR-BI DiI-HDL act: enhances SR-BI lipid uptake from DiI-HDL; CHO ldlA[mSR-BI] cells, DiI-HDL uptake fluorescence, 3 h; 100 = double the neutral-control signal; activation, % at 12.5 µM; 320,000 compounds, 0.096% hits; AID 504775;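 active = mean replicate activation of at least 60% and every replicate at or above 60%; inconclusive = mean or all-replicate condition met, but not both; inactive = mean below 60% and not all replicates reaching 60%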;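 also: 0% = median plate neutral-control signal and 100% = twice that signal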
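Assay system: CHO ldlA[mSR-BI] cells, LDL receptor-null, SR-BI overexpressing; medium: Ham's F12 with 0.5% BSA, HEPES 25 mM, pH 7.4; also added: DiI-HDL 10 µg/mL; timing: 3 h uptake period with compound, 37 °C; signal: DiI fluorescence, bottom read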
DiI quench: quenches DiI-HDL fluorescence, an SR-BI assay artifact | shares compounds with SR-BI DiI inh | cell-free DiI-HDL fluorescence quenching, 30 min | AC50, µM (doses to about 35 µM), without a hit: at the highest dose activity change, negative = quenching | 470 compounds, 20% hits;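 active = quenching, a falling signal, with AC50 below a set limit tied to the top valid dose, actives reach about 32 µM in these data; inconclusive = no clear call, values can overlap the other calls; inactive = rising signal, and the rest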
The depositor's hits bear a star; i = inactive; ? = inconclusive; · = not tested or not shown. Rows were chosen to be rich in hits. Some 1.7% of all compounds tested hit in one or more screens of this group.

SMILES	NTR1 ag	CaV13 ICDI inh	SR-BI DiI inh	Vif imaging	V-ATPase pHluor	SR-BI DiI-HDL act	DiI quench
CCCCn1nc2cc(C(=O)NC3CCCc4ccccc43)ccc2c1OCC (stereo not given)	-3.1	-5.3	79.5*	-10.0	-0.6	-79.5	-3.1%
Cc1ccc(CN2CCSc3ccc(C(=O)NCCCN4CCN(C)CC4)cc32)cc1	-0.3	-2.6	17.9	5.8	1.1	-17.9	·
COc1ccccc1CCn1cnc(-c2ccc(Br)cc2)c1CC(C)C	·	-9.6	·	·	·	·	·
COc1ccc(CCn2c(C)cc(C(=O)CSc3nc(N)cc(=O)[nH]3)c2C)cc1	1.9	-4.3	81.1*	·	-2.1	-81.1	1.1%
Cc1cc(C)n(CC(=O)NC2CCCc3c2cnn3-c2ccc(C)c(C)c2)n1 (stereo not given)	0.2	-3.1	?	-3.8	3.5	-72.2	-1.9%
CC(C)[C@H](NC(=O)c1ccco1)C(=O)OCC(=O)c1ccc2c(c1)NC(=O)CO2	-0.4	-4.2	-20.2	-0.7	·	20.2	-5.2%
CC(C)(C)C(=O)Nc1sc2c(c1-c1nc3ccccc3[nH]1)CCCC2	9.0	-7.7	104.3*	·	-2.1	-104.4	8.97µM*
COc1ccc(CCNC(=O)c2ccc3c(c2)N(Cc2ccc(C)cc2)CCS3)cc1OC	1.7	·	75.3*	-0.8	-0.8	-75.3	-10.1%
C[C@@H](NC(=O)c1[nH]cnc1C(=O)Nc1ccccc1F)c1ccccc1	·	-5.5	·	-0.1	-0.7	·	·
c1ccc2sc(Sc3ncnc4sccc34)nc2c1	0.8	4.4	0.0	-5.9	-0.1	0.0	·
Cc1sc2nc(COC(=O)c3ccc(O)cc3)[nH]c(=O)c2c1C	1.7	-5.6	·	4.1	1.9	·	·
CCOC(=O)C(C)(C)Sc1nc2c(cnn2-c2ccc(F)cc2)c(=O)[nH]1	-0.1	-6.8	76.6*	-10.9	-1.5	-76.6	-5.6%
COc1ccc(CCN2CC(C(=O)NCc3nc(C)c(C)s3)CCC2=O)cc1 (stereo not given)	0.1	-5.1	0.3	2.2	-2.5	-0.3	·
Brc1ccc(CN2CCCc3nc(-c4ccccc4)ccc32)cc1	·	-11.3	·	·	·	·	·
O=C(Nc1ncc(Cc2cccc(C(F)(F)F)c2)s1)c1ccc(-c2cccc([N+](=O)[O-])c2)o1	7.6	-5.1	51.4	-8.0	2.6	-51.4	-10.0%
CC(=O)c1ccc(-c2ccc(C(=O)Nc3nc(C)c(C(C)=O)s3)o2)cc1	-0.3	-5.1	49.6	9.3	-5.9	-49.6	-4.1%
COc1ccc(S(=O)(=O)N2CCC(C(=O)NN3CCCCC3)CC2)cc1OC	1.5	-14.3	-8.6	-3.0	-1.0	8.6	-1.9%
Cc1c(C(=O)OCC2CCCO2)[nH]c2c1C(=O)CC(c1ccco1)C2 (stereo not given)	0.4	·	52.5	-8.7	-3.2	-52.5	-10.2%
Oc1ccc(Cl)cc1N=Cc1sc2ccccc2c1Cl	·	-9.2	4.8	-2.4	-2.1	-4.8	·
Cc1ccsc1-c1nc(-c2ccccc2)c(-c2ccccc2)[nH]1	-0.3	-3.4	71.3*	-7.7	0.8	-71.3	32.3µM*
CC(Sc1nc(N)c(NC(=O)c2ccc(Br)o2)c(=O)[nH]1)C(=O)O (stereo not given)	1.0	-8.6	-33.6	-2.4	1.4	33.6	·
Cc1csc(NC(=O)CCCC(=O)c2ccccc2)n1	-2.2	-4.3	-9.4	1.8	1.8	9.4	·
O=C(COC(=O)c1ccccc1)NC(=O)NC1CCCC1	-1.3	-2.2	-20.5	12.4	3.8	20.5	·
COc1cccc(-c2ccc3c(c2)[C@@H]2C[C@H]4[C@@H](CN2CC3)[C@H](C)ON4C)c1	·	-4.8	·	·	·	·	·
O=C(OCc1ccccc1)N1CCC2CC1c1cc(-c3ccc(F)cc3)ccc12 (stereo not given)	·	-9.9	·	·	-0.8	·	-3.5%
SMILES	NTR1 ag	CaV13 ICDI inh	SR-BI DiI inh	Vif imaging	V-ATPase pHluor	SR-BI DiI-HDL act	DiI quench
CN(C(=O)c1cc(-n2cnnc2)ccc1Cl)c1ccccc1	0.4	-5.1	-11.0	-1.8	0.7	11.0	-3.3%
COc1ccccc1CNC(=O)C1CCC(CNC(=O)[C@@H]2Cc3ccccc3CN2)CC1 (stereo not given in full)	0.4	-2.4	77.0*	-1.6	1.0	-77.0	-4.6%
Cn1c(CCN2CCN(c3ccccn3)CC2)nc2cc(NS(=O)(=O)c3ccc(Cl)cc3)ccc21	1.5	-12.4	72.8*	-2.3	-0.4	-72.8	-1.5%
O=C(NCCn1cc(SCc2ccccc2)c2ccccc21)c1c(F)cccc1F	5.4	-8.1	?	-9.8	-0.6	-70.6	-12.2%
Cc1ccc(OCc2nnnn2-c2ccccc2)cc1	-0.2	-4.5	7.5	-5.2	-3.4	-7.5	·
Cc1ccc2nc(-c3ccccc3)cc(C(=O)N3CCN(c4ccccc4O)CC3)c2c1	13.8	-13.7	34.7	6.7	-0.8	-34.7	-11.4%
COc1cc(NC(=O)c2cc(-n3cnnc3)ccc2Cl)cc(OC)c1	0.4	-5.1	43.6	-4.9	-1.4	-43.6	-1.8%
COc1ccc(N2CC(C(=O)N3CCN(S(=O)(=O)c4ccc(F)c(F)c4)CC3)CC2=O)c(OC)c1 (stereo not given)	·	-12.5	-3.7	-4.0	1.6	3.7	6.4%
Cc1nnc(NC(=O)c2c(-c3ccccc3Cl)noc2C)s1	1.8	-2.3	-14.7	1.8	-0.4	14.7	·
CC(C)(C)CNC(=O)c1cccc2c1C(=O)c1ccc(N3CCCC3)cc1S2(=O)=O	3.0	-22.0	-13.5	7.1	2.1	13.5	·
COc1ccc(OC)c(CCNC(=O)c2ccc(NC3=NC4CS(=O)(=O)CC4S3)cc2)c1 (stereo not given)	1.3	7.5	83.1*	-4.6	-2.8	-83.1	1.6%
Cc1c(C(=O)OCC(C)C)[nH]c2c1C(=O)CC(c1ccco1)C2 (stereo not given)	-4.4	-12.8	65.6	-10.4	-0.3	-65.6	·
CC1Sc2ccc(S(=O)(=O)N3CCC(C(=O)NCCc4ccccc4)CC3)cc2NC1=O (stereo not given)	-1.5	-13.4	-14.7	-4.9	4.2	14.7	·
CCn1c(=O)c2sccc2n(CC(=O)NCCC2=CCCCC2)c1=O	1.6	-4.4	·	·	-2.1	·	·
COc1ccccc1Nc1nc(-c2c(C)[nH]c3ccccc23)cs1	·	-3.5	71.7*	-3.2	5.4	-71.7	5.61µM*
CCOC(=O)C1=C(C)N(C)C(=O)NC1c1c(OC)ccc2ccccc12 (stereo not given)	-0.4	-2.6	-27.1	-0.9	-0.2	27.1	·
